# Data reported in ChEMBL document CHEMBL5038571, “Design and Synthesis of EZH2-Based PROTACs to Degrade the PRC2 Complex for Targeting the Noncatalytic Activity of EZH2” (J Med Chem, 2021).
# Active and inactive are the calls of the source. The rule behind the calls is not given here.
# How the values were obtained:
# [1] = target: T1, Protein cereblon/Histone-lysine N-methyltransferase EZH2 (Homo sapiens) (UniProt Q15910+Q96SW2); assay: PROTAC activity at CRBN E3 ligase/EZH2 in PRC2 complex in human WSUDLCL2 cells assessed as reduction in H3K27me3 level at 1 uM incubated for 48 hrs by Western blot analysis; type: cell-based
# T1 sequence (Q15910 whole entry, looked up): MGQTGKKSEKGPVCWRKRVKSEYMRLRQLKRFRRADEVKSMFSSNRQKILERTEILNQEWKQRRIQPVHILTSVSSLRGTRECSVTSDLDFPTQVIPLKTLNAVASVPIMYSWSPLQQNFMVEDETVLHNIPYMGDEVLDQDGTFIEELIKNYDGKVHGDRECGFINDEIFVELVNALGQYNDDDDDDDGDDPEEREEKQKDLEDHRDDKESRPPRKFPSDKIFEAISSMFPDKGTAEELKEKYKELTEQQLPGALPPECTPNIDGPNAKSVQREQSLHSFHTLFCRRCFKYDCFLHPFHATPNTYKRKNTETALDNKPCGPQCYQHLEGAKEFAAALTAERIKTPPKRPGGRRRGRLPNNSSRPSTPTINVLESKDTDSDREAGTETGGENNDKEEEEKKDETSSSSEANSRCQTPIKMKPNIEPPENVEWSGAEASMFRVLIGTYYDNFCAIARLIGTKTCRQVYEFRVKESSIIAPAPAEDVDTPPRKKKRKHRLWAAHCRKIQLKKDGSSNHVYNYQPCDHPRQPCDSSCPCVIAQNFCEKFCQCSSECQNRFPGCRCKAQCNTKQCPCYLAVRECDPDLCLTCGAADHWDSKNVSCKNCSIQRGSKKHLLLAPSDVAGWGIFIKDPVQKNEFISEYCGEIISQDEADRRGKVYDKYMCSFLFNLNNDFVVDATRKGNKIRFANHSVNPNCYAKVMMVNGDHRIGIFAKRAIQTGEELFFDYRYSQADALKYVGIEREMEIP
# T1 sequence (Q96SW2 whole entry, looked up): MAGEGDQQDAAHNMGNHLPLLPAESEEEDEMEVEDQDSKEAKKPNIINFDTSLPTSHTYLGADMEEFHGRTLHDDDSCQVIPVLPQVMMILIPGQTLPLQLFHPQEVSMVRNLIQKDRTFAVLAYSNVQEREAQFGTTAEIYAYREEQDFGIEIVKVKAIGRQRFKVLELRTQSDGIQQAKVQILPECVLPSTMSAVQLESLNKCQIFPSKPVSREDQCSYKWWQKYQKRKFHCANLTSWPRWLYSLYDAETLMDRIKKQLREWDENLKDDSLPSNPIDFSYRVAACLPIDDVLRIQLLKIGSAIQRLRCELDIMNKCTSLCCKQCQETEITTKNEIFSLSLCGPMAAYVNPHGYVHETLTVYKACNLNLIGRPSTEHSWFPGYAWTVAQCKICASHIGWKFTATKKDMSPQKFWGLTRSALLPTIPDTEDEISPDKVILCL
# Method in brief: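 WSU-DLCL-2 cells treated 48 h (1 μM for the single-concentration screen), lysed; SDS-PAGE, nitrocellulose transfer, 5% milk block, primary antibody 4 °C overnight, chemiluminescence. Bands quantified by densitometry, normalized to GAPDH, expressed relative to DMSO-treated cells; mean ± SD of three independent experiments, t-test.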
# [2] = target: T1, Protein cereblon/Histone-lysine N-methyltransferase EZH2 (Homo sapiens); assay: PROTAC activity at CRBN E3 ligase/EZH2 in PRC2 complex in human WSUDLCL2 cells assessed as induction of SUZ12 degradation at up to 10 uM incubated for 72 hrs by Western blot analysis; type: cell-based; details: dose microM <=10, time 72.0 hrs
# [3] = target: T1, Protein cereblon/Histone-lysine N-methyltransferase EZH2 (Homo sapiens); assay: PROTAC activity at CRBN E3 ligase/EZH2 in PRC2 complex in human WSUDLCL2 cells assessed as induction of EED degradation at up to 10 uM incubated for 72 hrs by Western blot analysis; type: cell-based; details: dose microM <=10, time 72.0 hrs
# [4] = target: T1, Protein cereblon/Histone-lysine N-methyltransferase EZH2 (Homo sapiens); assay: PROTAC activity at CRBN E3 ligase/EZH2 in PRC2 complex in human WSUDLCL2 cells assessed as induction of EZH2 degradation incubated for 72 hrs by Western blot analysis; type: cell-based; details: dose 0-10 µM
# [5] = target: T1, Protein cereblon/Histone-lysine N-methyltransferase EZH2 (Homo sapiens); assay: PROTAC activity at CRBN E3 ligase/EZH2 in PRC2 complex in human WSUDLCL2 cells assessed as reduction in H3K27me3 level incubated for 72 hrs by Western blot analysis; type: cell-based; details: dose 0-10 µM
# [6] = target: Histone-lysine N-methyltransferase EZH2 (Homo sapiens, UniProt Q15910); type: cell-based, Sf9
# Chain of Histone-lysine N-methyltransferase EZH2 (Q15910 whole entry): as the sequence (Q15910 whole entry, looked up) above
# [7] = target: T1, Protein cereblon/Histone-lysine N-methyltransferase EZH2 (Homo sapiens); assay: PROTAC activity at CRBN E3 ligase/EZH2 in PRC2 complex in human WSUDLCL2 cells assessed as induction of EZH2 degradation at up to 10 uM incubated for 72 hrs by Western blot analysis; type: cell-based; details: dose microM <=10, time 72.0 hrs
# [8] = target: T1, Protein cereblon/Histone-lysine N-methyltransferase EZH2 (Homo sapiens); assay: PROTAC activity at CRBN E3 ligase/EZH2 in PRC2 complex in human WSUDLCL2 cells assessed as reduction in H3K27me3 level at up to 10 uM incubated for 72 hrs by Western blot analysis; type: cell-based; details: dose microM <=10, time 72.0 hrs
# NCI-H1299 [9] = assay: Downregulation of CENPK mRNA expression in human NCI-H1299 cells at 10 uM incubated for 48 hrs by qRT-PCR analysis; type: functional, cell-based
# Method in brief: (§1)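 Cells treated 48 h. Total RNA extracted with Trizol, reverse-transcribed, and SYBR RT-qPCR run: 95 °C 30 s, then 40 cycles of 95 °C 6 s and 60 °C 20 s. mRNA normalized to the DMSO-treated group. Mean SD of three independent experiments, t-test versus DMSO.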
# WSUDLCL2 = assay: Antiproliferative activity against human WSUDLCL2 cells harboring EZH2-Y641F mutant assessed as inhibition of cell growth at 10 uM incubated for 9 days by optical microscopic analysis; type: functional, cell-based; details: time 9.0 day
# Method in brief: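 WSU-DLCL-2 cells seeded at 5 × 10³ per well, incubated 24 h, then exposed to 10 μM compound for 9 days with medium refreshed. Cells photographed and counted on days 1, 3, 5, 7 and 9. Mean SD of three independent experiments, t-test versus DMSO.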
# A549 [10] = assay: Downregulation of […] mRNA expression in human A549 cells at 10 uM incubated for 48 hrs by qRT-PCR analysis; type: functional, cell-based; method in brief: as §1
# A549 [11] = assay: Downregulation of ARL6IP mRNA expression in human A549 cells at 10 uM incubated for 48 hrs by qRT-PCR analysis; type: functional, cell-based; method in brief: as §1
# A549 [12] = assay: Downregulation of CEP76 mRNA expression in human A549 cells at 10 uM incubated for 48 hrs by qRT-PCR analysis; type: functional, cell-based; method in brief: as §1
# A549 [13] = assay: Downregulation of CENPK mRNA expression in human A549 cells at 10 uM incubated for 48 hrs by qRT-PCR analysis; type: functional, cell-based; method in brief: as §1
# A549 [14] = assay: Downregulation of CHEK1 mRNA expression in human A549 cells at 10 uM incubated for 48 hrs by qRT-PCR analysis; type: functional, cell-based; method in brief: as §1
# A549 [15] = assay: Downregulation of TACC3 mRNA expression in human A549 cells at 10 uM incubated for 48 hrs by qRT-PCR analysis; type: functional, cell-based; method in brief: as §1
# NCI-H1299 [16] = assay: Downregulation of […] mRNA expression in human NCI-H1299 cells at 10 uM incubated for 48 hrs by qRT-PCR analysis; type: functional, cell-based; method in brief: as §1
# NCI-H1299 [17] = assay: Downregulation of ARL6IP mRNA expression in human NCI-H1299 cells at 10 uM incubated for 48 hrs by qRT-PCR analysis; type: functional, cell-based; method in brief: as §1
# NCI-H1299 [18] = assay: Downregulation of CEP76 mRNA expression in human NCI-H1299 cells at 10 uM incubated for 48 hrs by qRT-PCR analysis; type: functional, cell-based; method in brief: as §1
# NCI-H1299 [19] = assay: Downregulation of CHEK1 mRNA expression in human NCI-H1299 cells at 10 uM incubated for 48 hrs by qRT-PCR analysis; type: functional, cell-based; method in brief: as §1
# NCI-H1299 [20] = assay: Downregulation of TACC3 mRNA expression in human NCI-H1299 cells at 10 uM incubated for 48 hrs by qRT-PCR analysis; type: functional, cell-based; method in brief: as §1
# MDA-MB-468 [21] = assay: Downregulation of […] mRNA expression in human MDA-MB-468 cells at 10 uM incubated for 48 hrs by qRT-PCR analysis; type: functional, cell-based; method in brief: as §1
# MDA-MB-468 [22] = assay: Downregulation of ARL6IP mRNA expression in human MDA-MB-468 cells at 10 uM incubated for 48 hrs by qRT-PCR analysis; type: functional, cell-based; method in brief: as §1
# MDA-MB-468 [23] = assay: Downregulation of CEP76 mRNA expression in human MDA-MB-468 cells at 10 uM incubated for 48 hrs by qRT-PCR analysis; type: functional, cell-based; method in brief: as §1
# MDA-MB-468 [24] = assay: Downregulation of CHEK1 mRNA expression in human MDA-MB-468 cells at 10 uM incubated for 48 hrs by qRT-PCR analysis; type: functional, cell-based; method in brief: as §1
# MDA-MB-468 [25] = assay: Downregulation of TACC3 mRNA expression in human MDA-MB-468 cells at 10 uM incubated for 48 hrs by qRT-PCR analysis; type: functional, cell-based; method in brief: as §1
# NCI-H1299 [26] = assay: Antiproliferative activity against human NCI-H1299 cells harboring SWI/SNF mutant assessed as inhibition of cell growth at 10 uM treated for 9 days by optical microscopic analysis; type: functional, cell-based; details: time 9.0 day
# Method in brief: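 Cells seeded at 5 × 10³ per well, grown 24 h, then exposed to compound at 10 μM for 9 days with medium refreshed. Cells were photographed and counted on days 1, 3, 5, 7 and 9. For lines 1-2, EZH2-targeting or control shRNA was induced in the cells. Mean SD of three independent experiments; t-test against control.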
# MDA-MB-468 [27] = assay: Downregulation of CENPK mRNA expression in human MDA-MB-468 cells at 10 uM incubated for 48 hrs by qRT-PCR analysis; type: functional, cell-based; method in brief: as §1
compound,measurement,setting,value
CC[C@H](C)n1cc(C)c2c(C(=O)NCc3c(C)cc(C)[nH]c3=O)cc(-c3ccc(N4CCN(CCCCCCCCCCCCOc5cccc6c5C(=O)N(C5CCC(=O)NC5=O)C6=O)CC4)nc3)cc21 (stereo not given in full),Activity,[1],Active
same,Activity,[2],Active
same,Activity,[3],Active
same,Activity,[4],Dose-Dependent Effect
same,Activity,[5],Dose-Dependent Effect
same,IC50,[6],61 nM
CC[C@H](C)n1cc(C)c2c(C(=O)NCc3c(C)cc(C)[nH]c3=O)cc(-c3ccc(N4CCNCC4)nc3)cc21,Activity,[7],inactive
same,Activity,[2],inactive
same,Activity,[3],inactive
same,Activity,[8],Active
same,Activity,NCI-H1299 [9],inactive
same,Activity,WSUDLCL2,Active
same,Activity,A549 [10],inactive
same,Activity,A549 [11],inactive
same,Activity,A549 [12],inactive
same,Activity,A549 [13],inactive
same,Activity,A549 [14],inactive
same,Activity,A549 [15],inactive
same,Activity,NCI-H1299 [16],inactive
same,Activity,NCI-H1299 [17],inactive
same,Activity,NCI-H1299 [18],inactive
same,Activity,NCI-H1299 [19],inactive
same,Activity,NCI-H1299 [20],inactive
same,Activity,MDA-MB-468 [21],inactive
same,Activity,MDA-MB-468 [22],inactive
same,Activity,MDA-MB-468 [23],inactive
same,Activity,MDA-MB-468 [24],inactive
same,Activity,MDA-MB-468 [25],inactive
same,Activity,NCI-H1299 [26],inactive
same,Activity,MDA-MB-468 [27],inactive
